Laboratory results taken from ChEMBL document CHEMBL4229499, “Development of novel silanol-based human pregnane X receptor (PXR) agonists with improved receptor selectivity” (Bioorg Med Chem, 2018).

Tests used:
[1] = molecular target: T1, Nuclear receptor subfamily 1 group I member 2 (Homo sapiens, UniProt O75469); assay: Agonist activity at VP16-fused human PXR expressed in HEK293 cells after 24 hrs by luciferase reporter gene assay; format: cell-based
T1 sequence (O75469 whole entry): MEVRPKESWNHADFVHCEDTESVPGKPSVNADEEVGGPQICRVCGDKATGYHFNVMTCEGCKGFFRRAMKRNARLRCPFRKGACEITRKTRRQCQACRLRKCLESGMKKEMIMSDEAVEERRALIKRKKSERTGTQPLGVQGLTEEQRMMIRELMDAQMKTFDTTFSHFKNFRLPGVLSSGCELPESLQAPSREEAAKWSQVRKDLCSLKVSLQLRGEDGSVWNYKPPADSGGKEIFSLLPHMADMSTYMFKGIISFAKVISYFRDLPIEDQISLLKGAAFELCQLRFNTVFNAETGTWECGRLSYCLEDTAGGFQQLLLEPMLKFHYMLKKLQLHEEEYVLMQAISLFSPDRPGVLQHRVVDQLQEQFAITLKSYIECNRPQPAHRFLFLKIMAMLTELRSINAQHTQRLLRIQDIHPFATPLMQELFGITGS
Summary of the method: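 HEK293 cells grown in DMEM with 5% FBS and penicillin/streptomycin at 37 °C, 5% CO₂. Seeded at 20% confluence 24 h before calcium-phosphate co-transfection with 150 ng receptor expression plasmid (PXR as a VP16 fusion), 500 ng luciferase reporter and 10 ng β-gal vector. Luciferase was normalized to β-galactosidase, in triplicate transfections.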

[2] = molecular target: T2, Nuclear receptor ROR-gamma (Homo sapiens, UniProt P51449); assay: Inhibition of human RORgamma1 expressed in HEK293 cells after 24 hrs by luciferase reporter gene assay; format: cell-based
T2 sequence (P51449 whole entry): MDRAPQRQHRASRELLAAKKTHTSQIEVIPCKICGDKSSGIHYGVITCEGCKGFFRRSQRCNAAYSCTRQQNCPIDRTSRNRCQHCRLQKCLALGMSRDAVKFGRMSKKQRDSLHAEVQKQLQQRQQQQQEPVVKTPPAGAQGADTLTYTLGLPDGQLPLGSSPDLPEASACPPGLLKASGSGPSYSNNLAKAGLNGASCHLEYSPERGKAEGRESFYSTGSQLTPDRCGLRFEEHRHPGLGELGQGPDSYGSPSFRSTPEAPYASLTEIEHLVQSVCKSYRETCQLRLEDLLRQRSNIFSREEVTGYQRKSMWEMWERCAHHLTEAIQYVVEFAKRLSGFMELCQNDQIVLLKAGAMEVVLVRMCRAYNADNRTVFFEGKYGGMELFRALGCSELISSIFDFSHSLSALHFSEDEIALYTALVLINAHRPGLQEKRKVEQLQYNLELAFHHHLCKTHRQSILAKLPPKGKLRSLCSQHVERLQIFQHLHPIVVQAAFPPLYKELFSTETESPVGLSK

[3] = molecular target: T3, Nuclear receptor ROR-alpha (Homo sapiens, UniProt P35398); assay: Inhibition of human RORalpha1 expressed in HEK293 cells after 24 hrs by luciferase reporter gene assay; format: cell-based
T3 sequence (P35398 whole entry): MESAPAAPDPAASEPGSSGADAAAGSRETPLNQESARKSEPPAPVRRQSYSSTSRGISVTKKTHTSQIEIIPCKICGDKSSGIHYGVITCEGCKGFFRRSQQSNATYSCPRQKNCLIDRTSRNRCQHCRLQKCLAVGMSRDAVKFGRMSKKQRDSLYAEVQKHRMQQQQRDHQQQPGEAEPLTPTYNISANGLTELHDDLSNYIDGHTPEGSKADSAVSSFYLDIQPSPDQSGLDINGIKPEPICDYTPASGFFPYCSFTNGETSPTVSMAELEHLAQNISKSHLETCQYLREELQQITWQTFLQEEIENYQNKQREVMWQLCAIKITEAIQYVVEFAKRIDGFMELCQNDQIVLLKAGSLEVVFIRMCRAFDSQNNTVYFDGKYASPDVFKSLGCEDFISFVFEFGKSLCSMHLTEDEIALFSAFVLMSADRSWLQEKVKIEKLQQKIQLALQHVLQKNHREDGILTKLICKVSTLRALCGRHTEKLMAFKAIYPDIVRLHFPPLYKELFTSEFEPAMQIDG

[4] = Octanol/water partition co-efficient, log P of the compound by HPLC method; format: physicochemical
[5] = molecular target: T4, Nuclear receptor ROR-alpha (Homo sapiens) (UniProt P35398); assay: Agonist activity at human RORalpha1 expressed in HEK293 cells after 24 hrs by luciferase reporter gene assay; format: cell-based
T4 sequence (whole entry): T3 sequence (P35398 whole entry)

[6] = molecular target: T5, Nuclear receptor ROR-gamma (Homo sapiens) (UniProt P51449); assay: Agonist activity at human RORgamma1 expressed in HEK293 cells after 24 hrs by luciferase reporter gene assay; format: cell-based
T5 sequence (whole entry): T2 sequence (P51449 whole entry)

| Structure (SMILES) | EC50 ([1]; read-out: EC50) [µM] | IC50 ([2]; hek293) | IC50 ([3]; hek293) | logP [4] | EC50 ([1]; hek293) | IC50 ([2]; read-out: IC50) [µM] | IC50 ([3]; read-out: IC50) [µM] | Activity [5] [%] | Activity [6] [%] |
| --- | --- | --- | --- | --- | --- | --- | --- | --- | --- |
| COC(=O)CN(c1ccc(C(C)(C)O)cc1)S(=O)(=O)c1ccccc1 | – | – | Not Active | 2.35 | Not Active | > 30 | – | – | – |
| O=C(O)c1ccc(N(CC(F)(F)F)S(=O)(=O)c2ccccc2)cc1 | – | Not Active | Not Active | – | Not Active | – | – | – | – |
| CCCCN(c1ccc([Si](C)(C)O)cc1)S(=O)(=O)c1ccccc1 | 6.5 | – | – | 4.05 | – | > 30 | > 30 | – | – |
| COCCN(c1ccc([Si](C)(C)O)cc1)S(=O)(=O)c1ccccc1 | 4.2 | Not Active | Not Active | 2.81 | – | – | – | – | – |
| C[Si](C)(O)c1ccc(N(CCc2ccccc2)S(=O)(=O)c2ccccc2)cc1 | 14 | – | – | 4.32 | – | > 30 | > 30 | – | – |
| CC(C)(O)c1ccc(N(CC(F)(F)F)S(=O)(=O)c2ccccc2)cc1 | – | – | Not Active | – | Not Active | > 30 | – | – | – |

Second part, the compound after the results:

| EC50 ([1]; read-out: EC50) [µM] | IC50 ([2]; hek293) | IC50 ([3]; hek293) | logP [4] | EC50 ([1]; hek293) | IC50 ([2]; read-out: IC50) [µM] | IC50 ([3]; read-out: IC50) [µM] | Activity [5] [%] | Activity [6] [%] | Structure (SMILES) |
| --- | --- | --- | --- | --- | --- | --- | --- | --- | --- |
| 1.4 | Not Active | Not Active | 2.79 | – | – | – | – | – | COC(=O)CN(c1ccc([Si](C)(C)O)cc1)S(=O)(=O)c1ccccc1 |
| 3.2 | – | – | 3.92 | – | > 30 | > 30 | – | – | C[Si](C)(O)c1ccc(N(Cc2ccccc2)S(=O)(=O)c2ccccc2)cc1 |
| 1.9 | – | – | 3.2 | – | > 30 | > 30 | – | – | CCN(c1ccc([Si](C)(C)O)cc1)S(=O)(=O)c1ccccc1 |
| 3.4 | – | – | 2.9 | – | – | – | 53 | 54 | CN(c1ccc([Si](C)(C)O)cc1)S(=O)(=O)c1ccccc1 |
| 0.63 | – | – | – | – | 11 | > 30 | – | – | C[Si](C)(O)c1ccc(N(CC(F)(F)F)S(=O)(=O)c2ccccc2)cc1 |
| 2.4 | Not Active | Not Active | 2.22 | – | – | – | – | – | C[Si](C)(O)c1ccc(NS(=O)(=O)c2ccccc2)cc1 |
